Bioassay records as filed in PubChem.
Only a selection was taken, and hits are over-represented in it overall.
ALR inh – inhibitors of human ALR sulfhydryl oxidase, primary screen, biochemical, H2O2 detection, HRP-luminol luminescence, single point; FAD-linked sulfhydryl oxidase ALR (Homo sapiens), P55789; purified ALR, DTT oxidation; inhibition, % (test concentration not listed); actives 3.8% (n = 290,000); AID 485317, 2010;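 active = mean replicate inhibition above about 79%, with every replicate also reaching it, limit read from the data; inconclusive = only one of the two criteria met; inactive = mean below limit and not every replicate reaching it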
Target sequence (P55789 whole entry, looked up): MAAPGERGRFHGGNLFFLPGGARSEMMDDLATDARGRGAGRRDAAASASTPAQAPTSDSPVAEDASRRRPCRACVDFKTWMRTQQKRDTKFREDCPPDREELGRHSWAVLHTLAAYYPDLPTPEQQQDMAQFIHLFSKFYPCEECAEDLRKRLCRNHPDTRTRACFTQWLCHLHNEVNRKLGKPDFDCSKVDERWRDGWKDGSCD
N-glyco inh – increase of ERlucT glycosylation luciferase signal, primary screen, N-linked glycosylation inhibitor project, D54 ERlucT cells, luminescence, set 2 | D54 ERlucT glycosylation luciferase reporter, 24 h; percent of 100 nM tunicamycin response | reporter increase, % at 12.5 µM | actives 0.23% (n = 360,000) | AID 588692, 2011;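 active = mean luciferase reporter signal, scaled so untreated is 0 and the glycosylation-blocking control 100, at or above a set limit in every replicate; inconclusive = mean reaches the limit but not every replicate does; inactive = mean below the limit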;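 note: luciferase carries N-glycosylation sites so blocking glycosylation raises the light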
T cell HTS – modulators of CD8 T cell-vesicle binding, primary screen, mouse 2C CD8+ T cells, flow cytometry; 2C CD8+ T cell-vesicle binding; hits give low values; response (vesicle binding), % at 7 µM; actives 0.068% (n = 330,000);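 active = response, share of CD8 T cells binding vesicles, and their 90th percentile fluorescence all below set limits, cut at about 80% in these data, passing the limit was not always enough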;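 note: values below 100% mean blocked vesicle binding to the CD8+ T cells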
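Assay system – 2C mouse CD8+ T cells · Also added – QL9-loaded Drosophila micro-vesicles · Timing – Cell–vesicle co-incubation 1.5 h at 37 °C, staining 20 min on ice · Signal – flow cytometry of vesicle-bound cells · Measure – percent CD8+ FL2 mean versus row control · Controls – Peptide-free naked vesicles (low) and QL9 vesicles with 0.7% DMSO vehicle (high)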
Each line names hits and unclear results; the compound was inactive in the other large screens.

O=C(CSc1ccccc1)Nc1ccccc1C(=O)O	none
CN(C)S(=O)(=O)c1cccc(-c2cn3ccccc3n2)c1	ALR inh 99.3
Cn1c(=O)n(C)c2cc(N3CCCC3)c(NC(=O)c3cccc(F)c3)cc21	none (no result: ALR inh)
Cc1cc2c(cc1C)NC(c1c(C)n(C)n(-c3ccccc3)c1=O)C1=C(CC(C)(C)CC1=O)N2 (stereo not given)	none
Cn1c(Sc2ccc(C(=O)O)cc2[N+](=O)[O-])nnc1-c1ccccc1	none
CCOC(=O)c1ccc(NC(=O)c2ccco2)cc1	none
CCN1C(=O)/C(=C/C=C2/CCCN2C)OC1=S	ALR inh 98
Cc1c(C(=O)NC2CCN(Cc3ccccc3)C2)oc2c(Cl)cccc12 (stereo not given)	none
O=C(O)CCSCC(=O)c1ccc2c(c1)OCCO2	ALR inh 98.2
OC(c1ccccc1)c1ccccc1CN1CCCNC1=S (stereo not given)	none (no result: ALR inh, T cell HTS)
COC(=O)Nc1ccc(SCC(=O)c2cccc([N+](=O)[O-])c2)cc1	ALR inh 99.0
COc1cccc(-c2cccc(NC(=O)C3CCN(CCCn4cccn4)CC3)c2)c1	none (no result: ALR inh, T cell HTS)
CC(C)CNC(=O)c1cccc(NC(=O)c2ccc3c(c2)C(=O)N(C)C3=O)c1	none
CCOC(=O)[C@@H](NC(=O)/C=C/[C@H]1O[C@@H](n2ccc(=O)[nH]c2=O)[C@H](O)[C@@H]1O)C(C)C	none (no result: ALR inh, T cell HTS)
O=C(c1cc(=O)[nH]c2ccccc12)N1CC=C(c2ccccc2)CC1	none (no result: ALR inh)
COc1cc(/C=C/C(=O)OCC(=O)N2CC3(C)CC2CC(C)(C)C3)ccc1O (stereo not given)	ALR inh 99.1
CC(=O)Oc1ccc2occ(C(=O)c3cccs3)c2c1	none
Cc1nc(N/N=C/c2cccc([N+](=O)[O-])c2)cc(N2CCCCC2)n1	none (no result: ALR inh, T cell HTS)
Cn1c(=O)[nH]c(=O)c2c1[nH]c(=S)n2Cc1ccc(Cl)cc1	ALR inh 99
COCCN(C(=O)CSc1nc2ccccc2s1)c1c(N)n(Cc2ccccc2)c(=O)[nH]c1=O	none (no result: ALR inh, T cell HTS)
O=C1NCCCc2c1oc1ccc(O)cc21	ALR inh 99
Cc1cc(C)cc(NC(=O)CN2CCN(C(=O)C3CCCO3)CC2)c1 (stereo not given)	none
CCCN(CC(=O)Nc1ccccc1C)C(=O)CCl	none
S=c1[nH]ncn1/N=C/c1cccs1	ALR inh 97.0
Cc1cc(NC(=O)CSCC(=O)OCC(=O)c2cccc(Br)c2)no1	none
O=C(C[C@H]1C[C@@H]2c3cc(NS(=O)(=O)c4ccccc4)ccc3O[C@@H]2[C@H](CO)O1)N1CCOCC1	none (no result: ALR inh, T cell HTS)
COc1cccc(/C=c2\sc3nc(-c4cccs4)nn3c2=O)c1OC	none
COc1ccc(NC(=O)CSc2nc3ncccc3[nH]2)cc1OC	ALR inh 95.6
COc1ccc(C(=O)c2sc(Nc3ccccc3F)nc2N)cc1	none
COC(=O)N/N=C/c1ccccc1OCc1ccccc1	none (no result: ALR inh)
Cc1sc2ncnc(NCC(C)(C)N3CCOCC3)c2c1C	T cell HTS 56
CC(=O)Nc1ccc(NC(=O)CSCCc2ccccn2)cc1	none
COCCN1C(=O)C(=O)/C(=C(/O)c2ccc3c(c2)OCCO3)C1c1ccc(C(=O)OC)cc1 (stereo not given)	none
CCn1nc(C(=O)OCC(=O)N(CCC#N)c2ccccc2)c2ccccc2c1=O	none
O=C(CCCCCNc1nc(=S)[nH]c2ccccc12)NCCc1ccc(Cl)cc1	none
COC(=O)C1=C(Nc2cc(Cl)cc(Cl)c2)CSC1	ALR inh 99.0
CN(C)C(CNC(=O)c1cc(S(=O)(=O)N(C)Cc2ccccc2)ccc1Cl)c1ccco1 (stereo not given)	none
Cc1cccc(-n2ccnc2CN2CCC(CO)(Cc3ccccc3)CC2)c1	none
CCSCc1nnc(SCC(=O)Nc2nc3ccccc3s2)n1C	none
O=C(Nc1ccc(S(=O)(=O)N2CCOCC2)cc1)c1ccccc1F	none
CC(=O)Nc1ccc(NC=C(C#N)C#N)cc1	none
CCC1NC(=O)c2cccnc2-n2c1nc1cc(F)ccc1c2=O (stereo not given)	none (no result: ALR inh, T cell HTS)
Cc1ccc(C)c(N(CC(=O)NC2CCCC2)C(=O)CCC(=O)Nc2nccs2)c1	none
CC(C)(C)c1cc(NC(=O)C2(C)CCN2C(=O)C2(c3ccccc3)CCCC2)no1 (stereo not given)	none (no result: ALR inh, T cell HTS)
CN1C(=O)CCC2(c3ccccc3)CC=C(O)C=C12 (stereo not given)	none (no result: ALR inh, T cell HTS)
CC1(C(=O)NS(=O)(=O)c2ccccc2)CCN1C(=O)CCc1ccc(Cl)cc1Cl (stereo not given)	none (no result: ALR inh, T cell HTS)
O=C(Cc1coc2cc(O)ccc12)NNC(=O)c1ccc(Br)s1	ALR inh 99.3
COc1ccc(C2Nc3ccccc3NC3=C2C(=O)CC(C)(C)C3)cc1OC (stereo not given)	none
NNC(=O)c1ccc(Cn2cc(Br)c(N)n2)cc1	none
CCOC(=O)c1c(C)[nH]c(C2=NNC(=NC3CC3)SC2)c1C	ALR inh 97.5
Cc1noc(C(=O)N2CCN(c3ccccc3)CC2)c1Cl	ALR inh 96
CN1CCc2cccc3c2[C@H]1Cc1ccc(O)c(O)c1-3	ALR inh 99
O=C(c1ccc(Cl)s1)N1CCN(c2ccccc2)CC1	ALR inh 97
O=C(c1ccc2c(c1)N(Cc1ccccc1)CCS2)N1CCOCC1	ALR inh 99
O=C(O)c1cc(-c2ccc(O)cc2)on1	none
COc1ccc(-c2c(C#N)c(SCC(=O)Nc3ccccc3)nc3c2CCCC3)cc1	none
COc1ccccc1-c1cc(C(F)(F)F)nc(N2CCCC2)n1	none
NC(=O)[C@@H]1CC2(CC(c3cccc(NC(=O)[C@@H]4CCC(=O)N4)c3)=NO2)CN1C(=O)Cc1ccc([N+](=O)[O-])cc1 (stereo not given in full)	none (no result: ALR inh)
COc1ccc(N2CCN(C(=O)CCc3nnc4ccc(N5CCCC5)nn34)CC2)cc1	ALR inh inconclusive
O=C(O)c1ccc(-c2ccc(O)c(F)c2)cc1	ALR inh 98.0
Cc1ccc(NC(=S)NNC(=S)Nc2ccc(C)cc2)cc1	none (no result: ALR inh, T cell HTS)
CCn1c(C)nc2cc(C(=O)NNC(=S)Nc3ccc(C)cc3)ccc21	ALR inh 85.6
C/C(=N\NC(=O)c1ccc(NS(=O)(=O)c2cccs2)cc1)c1ccc(O)cc1O	ALR inh 99
O=C(c1cc(S(=O)(=O)N2CCCCC2)ccc1F)N1CCCCC1	ALR inh 83
COc1ccc(C(=O)N(C)CC(=O)Nc2cccc(F)c2)cc1S(=O)(=O)NC1CCCC1	none
CCOC(=O)CC1CCCCN1Cc1nc(-c2ccc(F)c(OC)c2)oc1C (stereo not given)	none
S=c1[nH]ncn1/N=C/c1ccccn1	ALR inh 92.2
CCOC(=O)N1CCN(C(=O)CCN2C(=O)/C(=C\c3cccc(OC)c3)SC2=S)CC1	none (no result: ALR inh)
Cc1n[nH]c(C)c1CCNC(=O)C1CCC(=O)N(CCc2cccc(F)c2)C1 (stereo not given)	none
Cc1cc(C)nc(OC(C(=O)O)C(OCC(C)C)(c2ccccc2)c2ccccc2)n1 (stereo not given)	none
CCC1CCCCN1CCCNC(=O)CS(=O)Cc1nc(-c2ccc(OC)c(OC)c2)oc1C (stereo not given)	ALR inh 99.6
COC(=O)C1=C(NC(=O)c2cccc(OC)c2)CCS1	ALR inh 97
